Laboratory results: ChEMBL document CHEMBL1149264, “Discovery of novel phenolic antioxidants as inhibitors of vascular cell adhesion molecule-1 expression for use in chronic inflammatory diseases” (J Med Chem, 2004)
Activity calls are given as the source filed them. The calls are words filed in the database; no cut-off is given here.

Tests used:
[1] = Inhibition of TNF-alpha-stimulated VCAM1 expression in endothelial cells; format: functional, cell-based; settings: Homo sapiens, Endothelial cell
Rattus norvegicus [2] = species on record: Rattus norvegicus; test: Inhibition of artheriosclerosis in allograft recipient rat; format: functional, organism-based
Syrian golden hamster [3] = test: Effect on HDL level in hypercholesterolemic golden Syrian hamster; format: functional, Mesocricetus auratus; parameters: unit not given here
Method in brief: (§1)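 Male golden Syrian hamsters (110-120 g), housed singly, given compound mixed into powdered chow at 150 mg/kg/d for two weeks. After an overnight fast and ketamine/xylazine i.p. anesthesia, blood was taken by cardiac puncture or abdominal aorta. Plasma was fractionated by FPLC and lipoprotein cholesterol measured enzymatically. Dunnett's test against controls.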

Syrian golden hamster [4] = test: Effect on LDL level in hypercholesterolemic golden Syrian hamster; format: functional, Mesocricetus auratus; parameters: unit not given here; method in brief: as §1
Rattus norvegicus [5] = test: Inhibition of paw edema in collagen 2-sensitized orally dosed rat model; format: functional, organism-based
PBMN = test: Inhibition of LPS-induced IL1-beta secretion in human PBMN cells at 10 uM by ELISA; format: functional, cell-based
Method in brief: (§2)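 Fresh cryopreserved human PBMCs at 1 million cells/mL in lymphocyte growth media-3 were pretreated with compound for 1 h, then stimulated with LPS 1 μg/mL for a further 2 h with compound present. Secreted TNF-α, IL-6 and IL-1β in conditioned media measured by human ELISA, in duplicate (mean ± SD). Experiments repeated at least three times.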

[6] = Inhibition of LPS-induced TNFalpha secretion in human PBMN cells by ELISA; format: functional, cell-based; method in brief: as §2
Mus musculus [7] = test: Inhibition of mBSA-induced paw-swelling in DTH BALB/c mouse model at 25 mg/kg, sc; format: functional; settings: route subcutaneous
Method in brief: (§3)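 Male BALB/c mice (20-25 g) sensitized on day 0 with intradermal abdominal mBSA (5 mg/mL)/Freund's complete adjuvant 1:1 emulsion. On day 7 challenged with mBSA in the right hind footpad, saline in the left. Compound given s.c. 24 h and 2 h before challenge; cyclosporin A 20 mg/kg as reference. Feet weighed 24 h post-challenge; swelling inhibition relative to vehicle group (100%). ANOVA with Fisher's PLSD.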

[8] = Inhibition of LPS-induced IL6 secretion in human PBMN cells by ELISA; format: functional, cell-based; method in brief: as §2
Mus musculus [9] = test: Inhibition of mBSA-induced paw-swelling in DTH BALB/c mouse model at 50 mg/kg, sc; format: functional; settings: route subcutaneous; method in brief: as §3
[10] = biological target: T1, Polyunsaturated fatty acid lipoxygenase ALOX15 (Homo sapiens, UniProt P16050); test: Inhibition of 15-lipoxygenase by LMB assay
T1 sequence (P16050 whole entry): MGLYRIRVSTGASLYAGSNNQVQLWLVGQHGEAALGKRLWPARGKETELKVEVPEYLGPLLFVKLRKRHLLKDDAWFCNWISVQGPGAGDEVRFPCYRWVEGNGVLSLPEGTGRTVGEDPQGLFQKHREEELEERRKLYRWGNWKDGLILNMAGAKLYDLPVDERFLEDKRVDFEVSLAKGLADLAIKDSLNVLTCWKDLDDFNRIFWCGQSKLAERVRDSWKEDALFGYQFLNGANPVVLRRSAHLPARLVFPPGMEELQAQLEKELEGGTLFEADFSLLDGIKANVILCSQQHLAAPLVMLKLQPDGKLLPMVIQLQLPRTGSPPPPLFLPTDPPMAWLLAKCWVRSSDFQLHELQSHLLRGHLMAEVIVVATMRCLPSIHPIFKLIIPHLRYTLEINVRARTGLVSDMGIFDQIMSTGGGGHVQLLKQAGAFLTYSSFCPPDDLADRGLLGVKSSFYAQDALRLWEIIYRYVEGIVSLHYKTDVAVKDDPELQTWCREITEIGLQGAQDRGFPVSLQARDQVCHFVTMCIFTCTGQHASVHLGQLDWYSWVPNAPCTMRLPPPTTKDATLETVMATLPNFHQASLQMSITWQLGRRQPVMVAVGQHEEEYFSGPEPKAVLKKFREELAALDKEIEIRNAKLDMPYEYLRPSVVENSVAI

[11] = Inhibition of LPS-induced IL1-beta secretion in human PBMN cells by ELISA; format: functional, cell-based; method in brief: as §2

Question: For `CC(=O)O[C@@H]1O[C@H](COc2c(C(C)(C)C)ccc(SC(C)(C)Sc3cc(C(C)(C)C)c(O)c(C(C)(C)C)c3)c2C(C)(C)C)[C@@H](OC(C)=O)[C@H](OC(C)=O)[C@H]1OC(C)=O`, which IC50 [1] is on record?
Answer: > 50 µM

Question: With `CC(C)(Sc1cc(C(C)(C)C)c(O)c(C(C)(C)C)c1)Sc1cc(C(C)(C)C)c(OCCCC(=O)O)c(C(C)(C)C)c1` [ELSIBUCOL] as the molecule, how does the Activity (Rattus norvegicus [2]) read?
Answer: Active

Question: And the IC50 [1]?
Answer: 11 µM

Question: For `CC(C)(Sc1cc(C(C)(C)C)c(O)c(C(C)(C)C)c1)Sc1ccc(C(C)(C)C)c(OC[C@H]2OC(=O)[C@H](O)[C@@H]2O)c1C(C)(C)C`, which IC50 [1] is on record?
Answer: 13 µM

Question: For `CC(=O)OCC(O)COc1c(C(C)(C)C)ccc(SC(C)(C)Sc2cc(C(C)(C)C)c(O)c(C(C)(C)C)c2)c1C(C)(C)C` (configuration not stated), which IC50 [1] is on record?
Answer: 41 µM

Question: Which IC50 [1] does the source give for `CC(C)(Sc1cc(C(C)(C)C)c(O)c(C(C)(C)C)c1)Sc1cc(C(C)(C)C)c(OCC(=O)O)c(C(C)(C)C)c1` [CAMOBUCOL] here?
Answer: 10 µM

Question: And the Activity (Syrian golden hamster [3])?
Answer: 86

Question: And the Activity (Syrian golden hamster [4])?
Answer: 18

Question: What about the Activity (Rattus norvegicus [5]) of the same molecule?
Answer: Dose-dependent effect

Question: Which IC50 [1] does the source give for `CN(CC(=O)O)C(=O)COc1c(C(C)(C)C)ccc(SC(C)(C)Sc2cc(C(C)(C)C)c(O)c(C(C)(C)C)c2)c1C(C)(C)C` here?
Answer: 7 µM

Question: For `CC(C)(Sc1cc(C(C)(C)C)c(O)c(C(C)(C)C)c1)Sc1ccc(C(C)(C)C)c(OC[C@H]2OC(O)[C@H](O)[C@@H](O)[C@@H]2O)c1C(C)(C)C` (some centres not stated), which Activity (PBMN) is on record?
Answer: Active

Question: What about the IC50 [6] of the same molecule?
Answer: 1.9 µM

Question: And the inhibition in vivo at 25 mg/kg (Mus musculus [7])?
Answer: 29%

Question: And the IC50 [1]?
Answer: 10 µM

Question: And the Activity (Syrian golden hamster [3])?
Answer: 63

Question: And the IC50 [8]?
Answer: 1.6 µM

Question: What about the Activity (Syrian golden hamster [4]) of the same molecule?
Answer: 9

Question: What about the inhibition in vivo at 50 mg/kg (Mus musculus [9]) of the same molecule?
Answer: 58%

Question: And the IC50 [10]?
Answer: 10 µM

Question: With `CC(C)(Sc1cc(C(C)(C)C)c(O)c(C(C)(C)C)c1)Sc1ccc(C(C)(C)C)c(OCC(=O)NCC(=O)O)c1C(C)(C)C` as the molecule, how does the IC50 [1] read?
Answer: 6 µM

Question: Which IC50 [1] does the source give for `CC(C)(Sc1cc(C(C)(C)C)c(O)c(C(C)(C)C)c1)Sc1ccc(C(C)(C)C)c(OCC(O)CO)c1C(C)(C)C` (configuration not stated) here?
Answer: 30 µM

Question: Which IC50 [1] does the source give for `CC(C)(Sc1cc(C(C)(C)C)c(O)c(C(C)(C)C)c1)Sc1ccc(C(C)(C)C)c(OCCCCC(=O)O)c1C(C)(C)C` here?
Answer: 23 µM

Question: Which IC50 [1] does the source give for `CCOCC(O)COc1c(C(C)(C)C)ccc(SC(C)(C)Sc2cc(C(C)(C)C)c(O)c(C(C)(C)C)c2)c1C(C)(C)C` (configuration not stated) here?
Answer: > 50 µM

Question: With `CC(C)(Sc1cc(C(C)(C)C)c(O)c(C(C)(C)C)c1)Sc1ccc(C(C)(C)C)c(OCCCCO)c1C(C)(C)C` as the molecule, how does the IC50 [1] read?
Answer: 125 µM

Question: Which results are given for `CC(C)(Sc1cc(C(C)(C)C)c(O)c(C(C)(C)C)c1)Sc1ccc(C(C)(C)C)c(OC[C@H](O)[C@@H](O)CO)c1C(C)(C)C`?
Answer: IC50 [6]: 4 µM; inhibition in vivo at 25 mg/kg (Mus musculus [7]): 29%; IC50 [1]: 6 µM; IC50 [8]: 1.7 µM; inhibition in vivo at 50 mg/kg (Mus musculus [9]): 58%; IC50 [11]: 7.7 µM

Question: With `CC(C)(Sc1cc(C(C)(C)C)c(O)c(C(C)(C)C)c1)Sc1ccc(C(C)(C)C)c(O/C=C/CO)c1C(C)(C)C` as the molecule, how does the IC50 [1] read?
Answer: 55 µM

Question: With `CC(C)(Sc1cc(C(C)(C)C)c(O)c(C(C)(C)C)c1)Sc1ccc(C(C)(C)C)c(OC[C@H]2OC(O)[C@H](O)[C@@H]2O)c1C(C)(C)C` (some centres not stated) as the molecule, how does the IC50 [1] read?
Answer: 8 µM

Question: For `CC(C)(Sc1cc(C(C)(C)C)c(OCC(=O)O)c(C(C)(C)C)c1)Sc1ccc(C(C)(C)C)c(OCC(=O)O)c1C(C)(C)C`, which IC50 [6] is on record?
Answer: > 10 µM

Question: What about the IC50 [1] of the same molecule?
Answer: > 50 µM

Question: And the IC50 [8]?
Answer: > 10 µM

Question: And the IC50 [11]?
Answer: > 10 µM

Question: What about the IC50 [10] of the same molecule?
Answer: > 125 µM
